Laboratory results: ChEMBL document CHEMBL1131182, “Anti-AIDS agents. 34. Synthesis and structure-activity relationships of betulin derivatives as anti-HIV agents” (J Med Chem, 1998)

Key:
[1] = test system: H9; assay: Anti-HIV activity was measured in […] by MAGI assay; assay type: functional, cell-based; conditions: Homo sapiens
In short: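 HeLa-CD4/β-gal cells were plated at 10 000/well in DMEM with G418 500 µg/mL and hygromycin 250 µg/mL for 1 day. They were then infected with virus dilutions in the presence of varying drug for 2 days at 37 °C. Cells were fixed (1% formaldehyde, 0.2% glutaraldehyde) and stained with X-gal 0.4 mg/mL. Blue cells were counted, and EC50 was taken as a 50% reduction in infected cells.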

[2] = Therapeutic Index is the […] of the IC50 to that of EC50; assay type: cell-based; conditions: human, H9 cells; read-out: TI
[3] = test system: H9; assay: Anti-HIV activity against acutely infected H9 lymphocytes. Activity expressed as concentration of compound toxic to 50% of mock-infected H9 cells.; assay type: functional, cell-based; conditions: Homo sapiens
In short: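 Uninfected H9 cells were exposed to DMSO-dissolved samples (screen 100, 20, 4, 0.8 µg/mL final) for 4 days at 37 °C, 5% CO2. Remaining cells were counted with a counter against medium-only controls. IC50 is the concentration toxic to 50% of mock-infected cells; at least two experiments averaged.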

[4] = test system: H9; assay: Anti-HIV activity against acutely infected H9 lymphocytes. Activity expressed as concentration of compound able to suppress HIV replication by 50%.; assay type: functional, cell-based; conditions: Homo sapiens
In short: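 H9 cells (RPMI 1640, 10% FCS, L-glutamine, 37 °C, 5% CO2, log phase) infected 1 h with HIV-1 IIIB at MOI 0.1-0.01, washed and plated at 4 × 10^5 cells/mL with DMSO-dissolved samples (screen 100, 20, 4, 0.8 µg/mL final, further dilutions for actives). After 4 days, supernatant p24 was measured by antigen-capture ELISA against a standard curve. EC50 is 50% suppression of replication; at least two experiments averaged.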

`Cc1cn([C@H]2C[C@H](N=[N+]=[N-])[C@@H](CO)O2)c(=O)[nH]c1=O` [ZIDOVUDINE] showed an EC50 [1] of 0.037 µM.

For `C=C(C)[C@@H]1CC[C@]2(/C=N/OC(=O)CC(C)(C)CC(=O)O)CC[C@]3(C)[C@H](CC[C@@H]4[C@@]5(C)CC/C(=N\OC(=O)CC(C)(C)CC(=O)O)C(C)(C)[C@@H]5CC[C@]43C)[C@@H]12`, the selectivity ratio [2] was 3.4, the IC50 [3] was 15.4 µM and the EC50 [4] was 4.57 µM.

Molecule `C=C(C)[C@@H]1CC[C@]2(C(=O)O)CC[C@]3(C)[C@H](CC[C@@H]4[C@@]5(C)CC[C@H](OC(=O)CC(C)(C)C(=O)O)C(C)(C)[C@@H]5CC[C@]43C)[C@@H]12` [BEVIRIMAT] has a selectivity ratio [2] greater than 20000, an IC50 [3] greater than 7 µM and an EC50 [4] of less than 0.00035 µM.
